Screening data deposited in PubChem BioAssay by several laboratories.
Shown are actives, neighbours in structure and some others; about 9.4% of the full set was active somewhere.
L major viab – inhibitors of Leishmania major promastigote growth; Leishmania major promastigotes, resazurin fluorescence viability; AID 1063; inhibition, % at 10 µM; hit rate 9% among 200,000; in the data active = inhibition above about 50%;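 also: promastigotes grown with compound for 44 hours at 28 °C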
SKKanGAS inh – SKKanGAS growth inhibition; S. pyogenes SKKanGAS, kanamycin growth, BacTiter-Glo, 6 h; inhibition, % at 7.5 µM; hit rate 1.3% among 300,000;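 active = mean replicate score, as percent of positive control median, at least 50; inconclusive = mean below 50 but one replicate at or above 50; inactive = mean and every replicate below 50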;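 also: strain carries kanamycin resistance gene driven by streptokinase promoter and grows in 40 µg/ml kanamycin; loss of luminescence reflects streptokinase promoter inhibition or plain growth inhibition; 0% = median of DMSO wells and 100% = positive control at its reference dose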
Beta cell apopt – beta cell apoptosis inhibition. INS-1E cytokine-induced death, ATP luminescence, 48 h; percent of positive-control rescue, neutral wells zero. hit rate 0.8% among 300,000. protection from apoptosis, % (no concentration beside the values);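 active = Every replicate reaches about 75%, or at least half do and their mean reaches it too, limit read from the data; inconclusive = At least half of replicates reach the limit but their mean does not; inactive = Under half of replicates reach the limit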;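 also: 0% = cytokine-treated negative control wells and 100% = positive control rescue; higher means more ATP so stronger rescue from cytokine killing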
CSC inhib – blocks cancer stem cells | cancer stem cell-like cells viability, luminescence | inhibition, % at 7.5 µM | hit rate 1.1% among 300,000 | AID 2717; in the data active = inhibition above about 75%; inconclusive = no clear call, values can overlap the other calls; tested in HMLE shEcad cells
Mdm2 MdmX PPI – human Mdm2/MdmX binding inhibition; O15151+Q00987; AID 485346; inhibition, % at 8 µM; hit rate 3% among 330,000; SaOS-2 split-luciferase Mdm2/MdmX complementation, luminescence;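 active = inhibition of at least 50% at 8 µM in the primary screen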
Target sequence (O15151 whole entry, looked up): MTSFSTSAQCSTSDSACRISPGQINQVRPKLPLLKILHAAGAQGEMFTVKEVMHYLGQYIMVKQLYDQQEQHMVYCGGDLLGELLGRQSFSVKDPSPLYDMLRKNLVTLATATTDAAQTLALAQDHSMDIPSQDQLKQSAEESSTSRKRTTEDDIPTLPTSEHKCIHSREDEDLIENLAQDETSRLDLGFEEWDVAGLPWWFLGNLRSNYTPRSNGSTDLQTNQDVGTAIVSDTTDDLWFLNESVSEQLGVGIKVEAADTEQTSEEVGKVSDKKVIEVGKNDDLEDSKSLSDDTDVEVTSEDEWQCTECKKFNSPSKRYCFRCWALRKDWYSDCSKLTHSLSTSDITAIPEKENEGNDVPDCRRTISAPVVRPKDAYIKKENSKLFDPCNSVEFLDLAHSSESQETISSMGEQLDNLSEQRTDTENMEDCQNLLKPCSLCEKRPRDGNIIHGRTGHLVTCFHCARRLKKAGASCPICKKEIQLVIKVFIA
Target sequence (Q00987 whole entry, looked up): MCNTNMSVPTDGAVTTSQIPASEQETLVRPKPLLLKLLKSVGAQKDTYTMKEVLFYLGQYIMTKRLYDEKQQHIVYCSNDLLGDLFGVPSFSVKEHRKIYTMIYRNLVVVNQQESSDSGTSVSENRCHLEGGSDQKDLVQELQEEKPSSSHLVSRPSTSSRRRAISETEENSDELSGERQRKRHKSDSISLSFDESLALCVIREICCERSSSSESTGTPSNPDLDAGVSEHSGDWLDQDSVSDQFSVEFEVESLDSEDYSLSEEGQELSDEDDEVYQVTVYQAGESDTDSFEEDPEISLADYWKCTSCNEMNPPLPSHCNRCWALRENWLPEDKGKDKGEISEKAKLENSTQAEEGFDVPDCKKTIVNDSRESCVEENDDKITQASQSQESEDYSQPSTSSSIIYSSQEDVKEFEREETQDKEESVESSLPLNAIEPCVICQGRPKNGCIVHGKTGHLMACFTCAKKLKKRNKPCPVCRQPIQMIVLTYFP
T cruzi inh – blocks replication of Trypanosoma cruzi. hit rate 1.4% among 300,000. T. cruzi beta-gal in NIH3T3, luminescence, 90 h. inhibition, % (no concentration beside the values);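 active = mean inhibition across valid replicates above about 55%, limit read from the data; inconclusive = mean below that limit but half or more replicates reach it; inactive = mean below it, under half of replicates reach it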;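 also: signal also drops with host cell toxicity which is not excluded here; 0% = plate median of DMSO wells and 100% = zero luminescence signal; higher percent means less beta-gal luminescence so fewer parasites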
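Incubation – ≥90 h infection period, 3 h prior cell attachment · System – NIH/3T3 fibroblasts plus reporter T. cruzi · Doses – compound pinned at 50 nL/well, DMSO · Read-out basis – percent inhibition of parasite-derived β-gal signal · Signal – luminescent β-galactosidase signal after 60 min lysis · Also added – 5000 T. cruzi trypomastigotes/well · Medium – Low-serum DMEM with 2% FBS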
An asterisk follows results filed as active; ? = inconclusive; / = no result given.

SMILES | L major viab | SKKanGAS inh | Beta cell apopt | CSC inhib | Mdm2 MdmX PPI | T cruzi inh
O=C(c1ccccc1[N+](=O)[O-])N1CCN(c2ccc(N3CCOCC3)nn2)CC1 | / | -3 | -2 | -4 | 9 | -5
C=C(C)Cn1c(-c2ccc(OC)cc2)nc2ccccc21 | 55* | 1 | 6 | 3 | 21 | 27
COCC(=O)Nc1ncc(S(=O)(=O)c2ccc([N+](=O)[O-])cc2)s1 | 5 | 1 | -2 | -12 | 11 | 27
Cc1ccc(O)c(O)c1 | / | 1 | -9 | 8 | 32 | -29
Cc1ccccc1CSc1nnc(NC(=O)C2COc3ccccc3O2)s1 (stereo unspecified) | -8 | 18 | -7 | / | -1 | -6
CCCCC(=O)NC(c1ccco1)c1c(O)ccc2ccccc12 (stereo unspecified) | 67* | -11 | 1 | -22 | 22 | 17
O=C(Nc1ccc(Cl)cc1)Nc1cc([N+](=O)[O-])ccc1F | -5 | -5 | 29 | 43 | 49 | 35
O=c1[nH]c(/C(Cl)=C/c2cc(Cl)ccc2O)nc2cc(Cl)ccc12 | 49 | 26 | -4 | 101* | 35 | -11
Cc1ccc2oc(=O)n(Cc3ccc(F)cc3)c2c1 | / | 1 | -4 | 2 | 3 | -7
Cc1ccc(C(=O)Nc2nc(C(C)(C)C)cs2)s1 | 55* | 10 | 22 | 17 | -105 | 20
COc1ccccc1NC(=O)Cn1cncc1-c1ccc([N+](=O)[O-])cc1 | -5 | -3 | 0 | -21 | 18 | 5
CC12CCC(C(=O)N3CCN(C(c4ccccc4)c4ccccc4)CC3)(OC1=O)C2(C)C (stereo unspecified) | 23 | 1 | -3 | 14 | -2 | 56*
CC(=O)NC12CC3CC(C1)CC(C(=O)N1CCN(S(=O)(=O)c4cccc(C(F)(F)F)c4)CC1)(C3)C2 | / | -14 | 2 | / | 18 | 0
Cc1ccc(SC(C)C(=O)Nc2cccnc2)cc1 (stereo unspecified) | -3 | 15 | 0 | -8 | 27 | 0
Nc1nc(NCC2CCCO2)nc(Nc2ccccc2)c1[N+](=O)[O-] (stereo unspecified) | 14 | 2 | -6 | / | 17 | -9
COc1ccc(S(=O)(=O)N2CCN(Cc3ccc(Cl)cc3)CC2)cc1 | 51* | 0 | -4 | -7 | -3 | 22
O=c1c2ccccc2nc(SCc2nnc(-c3ccccc3)o2)n1-c1ccc(F)cc1F | 78* | 3 | 33 | -5 | 15 | 27
Cc1cc(=O)oc2cc(NC(=O)c3cc4ccccc4o3)ccc12 | 4 | -3 | 4 | -4 | 16 | -4
O=C(CSc1nncn1-c1cccnc1)N(c1ccccc1)c1ccccc1 | 6 | -7 | -2 | 1 | 2 | 11
COC(=O)[C@H]1[C@@H](C)N(Cc2ccccc2)C(=O)N[C@H]1c1ccccc1 | / | 8 | 1 | 6 | -19 | -18
Cc1nc(N2CCCCC2C)c2c(C)c(C(=O)Nc3cccc(C(F)(F)F)c3)sc2n1 (stereo unspecified) | 67* | 33 | 14 | / | 43 | 51
Cc1ccc(NC(=O)c2cc3cccc([N+](=O)[O-])c3[nH]2)cc1 | / | 0 | -9 | 4 | -131 | 15
CCOC(=O)[C@@H]1[C@H]2COc3cc(OC)ccc3[C@H]2N2C(=O)N(c3ccc(F)cc3)C(=O)[C@@]12C | / | 5 | 3 | 9 | 9 | 2
Cc1noc(C)c1COc1ccc(C(=O)NCC(c2c(F)cccc2Cl)N(C)C)cc1 (stereo unspecified) | / | / | / | / | 24 | /
CN(C)CCCN=Cc1c(O)n(Cc2ccccc2)c(=O)c2ccccc12 | 92* | 3 | 1 | -1 | 7 | 39
SMILES | L major viab | SKKanGAS inh | Beta cell apopt | CSC inhib | Mdm2 MdmX PPI | T cruzi inh
CCOc1cccc(C(=O)NC(=S)Nc2cccnc2)c1 | -10 | -3 | -7 | -22 | 0 | 3
COc1cc(/C=C/C(=O)OCC(=O)NC(=O)NC23CC4CC(CC(C4)C2)C3)ccc1OCC#N | 93* | 17 | 4 | 21 | 14 | -7
COc1ccc(S(=O)(=O)N(C)CC(=O)N2CCC(C)CC2)cc1Cl | 97* | 2 | -4 | -16 | 9 | -8
COc1cccc(CNc2ccc3c(c2)CCC3)c1 | 6 | 0 | 6 | 6 | 22 | 60*
CCCNC1=C(N(C(C)=O)c2cccc(F)c2)C(=O)c2ccccc2C1=O | 99* | 12 | 126* | 102* | / | 55*
COc1ccc(-c2nnc(NC(=O)c3ccc4c(c3)OCCO4)o2)cc1 | / | -2 | -1 | 37 | 16 | 19
C/C(=N/Nc1ccc([N+](=O)[O-])cc1)c1c[nH]c2ccccc12 | / | 19 | 8 | 51 | -28 | 38
Cc1nc(NC(=O)c2ccc(Cl)cc2)sc1Cc1ccc2c(c1)OCO2 | 73* | 22 | 23 | 79* | 36 | -17
CSc1cccc(CN2CCCC(CNC(=O)c3ccc(F)cc3)C2)c1 (stereo unspecified) | 77* | -2 | -5 | 0 | 17 | 43
COc1ccc(OC)c(NS(=O)(=O)c2cc(OC)ccc2OC)c1 | 87* | -7 | / | / | 7 | 5
COc1ccc(/C=C2\SC(=N)N(c3nccs3)C2=O)cc1OC | 97* | 89* | 58 | 77* | 17 | 58*
O=C(Nc1cccc2nsnc12)c1cccnc1 | 78* | -5 | -13 | 18 | -3 | 0
CCc1nc2c(cnn2-c2ccc(Cl)cc2)c(=O)n1-c1ccc(OC)cc1 | 17 | 52* | 9 | -12 | 19 | 34
Cc1ccc(Nc2nc(NCCCN3CCOCC3)nc(N)c2[N+](=O)[O-])cc1 | 51* | 2 | 0 | -3 | 8 | -13
O=C(NCc1ccc(F)cc1)C1CCCN(S(=O)(=O)c2ccc(-n3cnnn3)cc2)C1 (stereo unspecified) | / | -5 | 0 | 7 | 10 | 2
COc1cnc(-c2ccccn2)nc1Sc1ccc(F)cc1 | 94* | 56* | 42 | 1 | 34 | -49
COc1cccc(NC(=S)N(CCc2c(C)[nH]c3ccc(C)cc23)Cc2cccs2)c1 | 78* | 24 | -7 | 11 | 39 | 12
CC(=O)NCc1ccc(-c2csc(-c3cccs3)n2)cc1 | / | -7 | 4 | 21 | -54 | 4
